For one series, the system named is MT4. As to the kind of experiment: (§1) Cytotoxicity against human MT4 cells after 96 hrs by MTT assay. Format: cell-based. Conditions: mt4, 96 h. The method, boiled down: (§2)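 Exponentially growing mock-infected MT-4 seeded at 1 × 10^5 cells/mL in RPMI-1640 with 10% FCS, penicillin and streptomycin. Incubated with or without serial compound dilutions at 37 °C, 5% CO2. Viability by MTT after 96 h. CC50 = concentration reducing viability 50%.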
(Tetrazolium assays rely on reduction of a dye to a coloured formazan, in cell work by metabolically active cells.)

Series [1] in a line: (§3) Cytotoxicity against african green monkey Vero 76 cells by crystal violet staining. Format: cell-based. The following applies: chlorocebus sabaeus, Vero 76 cells. The method, boiled down: (§4)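 Mock-infected Vero 76 seeded at 4 × 10^5 cells/mL, run in parallel with plaque assays, with or without serial compound dilutions. Cell number of monolayers determined by crystal violet staining. CC50 = concentration reducing viable cell number 50%.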

In the next series the test system is Yellow fever virus. As to the kind of experiment: Antiviral activity against Yellow fever virus infected in BHK-21 cells assessed as inhibition of virus-induced cytopathicity after 3 to 4 days by MTT assay. Format: functional, organism-based. For orientation: Cytopathic effects are the visible damage that an infection or toxin causes in cultured cells.
Another series deals with Coxsackievirus B2. In words: Antiviral activity against Coxsackie virus type B2 virus infected in african green monkey Vero-76 cells after 3 days by plaque reduction assay. In kind it is functional, organism-based. Conditions: Enterovirus B, Vero 76, 72 h. The method, boiled down: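 Vero 76 cells seeded at 2 × 10^5 cells/well, grown overnight to confluence at 37 °C in 5% CO2, then infected at 50–100 PFU/well. Unadsorbed virus removed. Overlay of DMEM with 1% inactivated FCS and 0.75% methylcellulose, with or without serial compound dilutions. After 3 days at 37 °C, fixed and stained with crystal violet in PBS/50% ethanol; plaques counted. EC50 is the concentration reducing plaque number by 50%.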
On the technique in general: In a plaque reduction assay, fewer plaques than in the control indicate reduced infectivity or spread.

The test system of series [2] is Mammalian orthoreovirus 1. As to the kind of experiment: Antiviral activity against Reovirus-1 infected in BHK-21 cells assessed as inhibition of virus-induced cytopathicity after 3 to 4 days by MTT assay. In kind it is functional, organism-based. Conditions: Mammalian orthoreovirus 1, BHK-21. The essentials:
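BHK-21 cells seeded at 5 × 10^4 cells/well, grown overnight to confluent monolayers at 37 °C in 5% CO2, then infected at m.o.i. 0.01 in serum-free medium. One hour later, MEM Earle's with 1% final inactivated FCS added, with or without serial compound dilutions. Viability read by MTT after 3–4 days at 37 °C. EC50 is the concentration giving 50% protection from cytopathogenicity.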

Series [3] relates to Respiratory syncytial virus. As to the kind of experiment: Antiviral activity against Respiratory syncytial virus A2 infected in Vero-76 cells after 5 days by plaque reduction assay. Format: functional, organism-based. Conditions: human respiratory syncytial virus, A2, Vero 76, 120 h.
In the next series the test system is Poliovirus 1. In words: Antiviral activity against Human poliovirus 1 strain Sabin after 2 days by plaque reduction assay. The following applies: Enterovirus C, 48 h. In kind it is functional.
The subject of series [4] is Bovine viral diarrhea virus 1. In words: Antiviral activity against Bovine viral diarrhea virus infected in MDBK cells assessed as inhibition of virus-induced cytopathicity after 3 to 4 days by MTT assay. Format: functional, organism-based. The following applies: Bovine viral diarrhea virus isolates and strains.
Series [5] is described as follows: Cytotoxicity against MDBK cells after 48 to 96 hrs by MTT assay. Conditions: cattle. In kind it is cell-based, Bos taurus. The method, boiled down:
(§5)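 Mock-infected cells in maintenance medium, MDBK at 6 × 10^5 and BHK at 1 × 10^6 cells/mL initial density, with or without serial compound dilutions. Run in parallel with antiviral assays. Viability by MTT after 48–96 h at 37 °C, 5% CO2. CC50 = concentration reducing viability 50%.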

Series [6] can be described thus: Cytotoxicity against hamster BHK21 cells assessed as reduction in cell viability after 48 to 96 hrs by MTT assay. Format: cell-based, Mesocricetus auratus, BHK-21. The method, boiled down: as §5
A further series relates to Human alphaherpesvirus 1. As to the kind of experiment: Antiviral activity against HSV1 infected in Vero-76 cells after 3 days by plaque reduction assay. In kind it is functional, organism-based. The following applies: Human alphaherpesvirus 1, Vero 76, 72 h.
Series [7] can be described thus: as §1. In kind it is cell-based. Conditions: MT4 cells. The essentials:
as §2

A further series has as its system Vaccinia virus. In words: Antiviral activity against Vaccinia virus after 3 days by plaque reduction assay. Format: functional, organism-based. Conditions: Orthopoxvirus vaccinia.
For series [8], the system named is Vesicular stomatitis virus. As to the kind of experiment: Antiviral activity against Vesicular stomatitis virus after 2 days by plaque reduction assay. Format: functional, organism-based.
Series [9] deals with Human immunodeficiency virus 1. As to the kind of experiment: Antiviral activity against HIV1 infected in human MT4 cells assessed as inhibition of virus-induced cytopathicity after 4 days by MTT assay. Format: functional, organism-based.
Another series deals with Vero. The description is as §3. In kind it is cell-based. Conditions: chlorocebus sabaeus, vero. The essentials:
as §4

Data on 6 compounds can be found in ChEMBL document CHEMBL1154067, “Antiviral and cytotoxic activities of aminoarylazo compounds and aryltriazene derivatives” (Bioorg Med Chem, 2009).

Structures are written as SMILES. Activity calls are given as the source filed them. The rule behind the calls is not given here.

By CC50 is commonly meant the concentration that lowers cell viability or growth by half. For orientation: EC50 means the concentration giving half of the maximal effect. For `NC(=O)c1ncn([C@@H]2O[C@H](CO)[C@@H](O)[C@H]2O)n1` [RIBAVIRIN], the half-maximal cytotoxic concentration (CC50) in the series on MT4 is 31 µM; in series [1], greater than 100 µM; in [5] (MDBK cells) it was greater than 100 µM; in series [6] (BHK21 cells) it was greater than 100 µM. The EC50 is greater than 100 µM in the series with Yellow fever virus; greater than 100 µM in the series with Coxsackievirus B2; greater than 100 µM in series [2]; 7 µM in series [3]; greater than 100 µM in the series on Poliovirus 1; 7 µM in [4]. The compound also came in with a concentration giving a half-maximal response (EC50) in the series with Human alphaherpesvirus 1 greater than 100 µM.
The compound `CN(C)CCCN(/N=N/c1ccccc1)c1cccc(C(F)(F)F)c1` returned a CC50 at 96 h in series [7] of 14 µM. In addition, the figures for the CC50 in [1], in series [5] (MDBK cells) and in [6] (BHK21 cells) were 20 µM, 38 µM and 49 µM, respectively. The EC50 in the series on Yellow fever virus was no less than 49 µM; in the series on Coxsackievirus B2, no less than 20 µM; in series [2], greater than 49 µM; in [3], greater than 20 µM; in the series on Poliovirus 1, greater than 20 µM; in [4], greater than 38 µM. In the series on Human alphaherpesvirus 1, this compound gave a concentration giving a half-maximal response (EC50) of 14 µM. Further, the result (with Vaccinia virus; in [8]) was inactive. Also, the inhibition entry in [9] is “inactive”.
For `Nc1nc2c(ncn2COCCO)c(=O)[nH]1` [ACYCLOVIR], the 50% cytotoxic concentration (CC50) at 96 h in [7] is greater than 100 µM. For the same compound, the CC50 in series [1], in series [5] (MDBK cells) and in series [6] (BHK21 cells) was greater than 100 µM throughout. The EC50 (in the series with Yellow fever virus; with Coxsackievirus B2; in series [2]; in series [3]; in the series on Poliovirus 1; in series [4]) was greater than 100 µM in each case.
`C[C@@]1(O)[C@H](O)[C@@H](CO)O[C@H]1n1cnc2c(=O)[nH]c(N)nc21` [2'-B-METHYL-GUANOSINE] gave a CC50 at 96 h in series [7] greater than 100 µM. The figures for the CC50 in series [1], in series [5] (MDBK cells) and in [6] (bhk-21) were greater than 100 µM, greater than 100 µM and 90 µM, respectively. In addition, the EC50 in the series on Yellow fever virus was 1.8 µM; in [2], 2.4 µM; in [3], greater than 100 µM; in the series with Poliovirus 1, greater than 100 µM; in the series with Human alphaherpesvirus 1, greater than 100 µM.
`O=[N+]([O-])c1cccc(/N=N/Nc2ccccc2)c1`: the CC50 with MT4 worked out at 40 µM; in the series on Vero, 33 µM; in series [5] (mdbk), 94 µM; in series [6] (bhk-21), 38 µM. Further, the EC50 in the series on Yellow fever virus was greater than 38 µM; in the series on Coxsackievirus B2, greater than 33 µM; in [2], greater than 38 µM; in series [3], greater than 33 µM; in the series with Poliovirus 1, greater than 33 µM; in [4], 19 µM. Further, the half-maximal effective concentration (EC50) in the series with Human alphaherpesvirus 1 is greater than 33 µM. Further, the result (in the series on Vaccinia virus; in [8]) was inactive. The inhibition result in series [9] was “inactive”.
As to `c1ccc(CN/N=N/c2ccccc2)cc1`, the 50% cytotoxic concentration (CC50) was 42 µM in the series on MT4, 100 µM with Vero, greater than 100 µM in [5] (mdbk) and greater than 100 µM in [6] (bhk-21). The EC50 (in the series with Yellow fever virus; in the series with Coxsackievirus B2; in series [2]; in series [3]; in the series with Poliovirus 1; in [4]) was greater than 100 µM in each case. For the same compound, the EC50 with Human alphaherpesvirus 1 was greater than 100 µM. Moreover, the outcome (in the series with Vaccinia virus; in series [8]) was inactive. Further, the inhibition result in series [9] is “inactive”.
